From ChEMBL document CHEMBL1134510, “Adenosine analogues as selective inhibitors of glyceraldehyde-3-phosphate dehydrogenase of Trypanosomatidae via structure-based drug design” (J Med Chem, 2001)

Experiments:
[1] = Inhibitory activity against Leishmania mexicana GAPDH; Inactive at 50 uM
[2] = In vitro inhibition of rabbit muscle GAPDH.; design: species or system Oryctolagus cuniculus
Procedure, shortened: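 Spectrophotometric assay at 23 °C in 0.10 M triethanolamine/HCl, pH 7.5. Enzyme starts the reaction and inhibitors are in 5% DMSO-d₆. Initial rates over 0–2 min are compared with control. IC50 comes from ≥5 concentrations, or is extrapolated from ≥3 concentrations when above 50 µM.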

Trypanosoma brucei = test: Effective concentration required to block the growth of bloodstream Trypanosoma brucei; type: functional; conditions: read-out: ED50 (the source's name)
Procedure, shortened: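 Bloodstream-form strain 427 trypomastigotes grown in HMI-9 with 10% fetal bovine serum, penicillin and streptomycin at 37 °C, 5% CO2. Inoculum 5 × 10³ parasites per well, drug given in serial dilutions, triplicate wells. Growth read at 48 h with Alamar Blue, checked against hemacytometer counts. Assay run twice.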

| Compound | IC50 [1] | IC50 [2] [nM] | EC50 (Trypanosoma brucei) [nM] |
| --- | --- | --- | --- |
| CC(=O)Oc1ccccc1C(=O)N[C@@H]1[C@H](O)[C@@H](CO)O[C@H]1n1cnc2c(NCc3cccc4ccccc34)ncnc21 | Not Active |  |  |
| COc1cccc(C(=O)N[C@@H]2[C@H](O)[C@@H](CO)O[C@H]2n2cnc3c(NCc4cccc5ccccc45)ncnc32)c1O | Not Active |  |  |

Next, values leading:

| IC50 [1] | IC50 [2] [nM] | EC50 (Trypanosoma brucei) [nM] | Compound |
| --- | --- | --- | --- |
| Not Active |  |  | COc1cccc(C(=O)N[C@@H]2[C@H](O)[C@@H](CO)O[C@H]2n2cnc3c(NCc4c(OC)ccc5ccccc45)ncnc32)c1 |
| Not Active |  |  | COc1ccccc1C(=O)N[C@@H]1[C@H](O)[C@@H](CO)O[C@H]1n1cnc2c(NCc3cccc4ccccc34)ncnc21 |
|  | > 50000 | 6 | N=C(N)c1ccc(OCCCCCOc2ccc(C(=N)N)cc2)cc1 [PENTAMIDINE] |
